From ChEMBL document CHEMBL4390698, “Targeted delivery of atorvastatin via asialoglycoprotein receptor (ASGPR)” (Bioorg Med Chem, 2019)
The source made the active and inactive calls. No cut-off for these calls is given here.

Assays:
[1] = Drug uptake in human Hep3B cells assessed as ASGPR-mediated cellular uptake at 90 uM incubated for 3 hrs by UV spectrum and mass spectroscopic method relative to atorvastatin; type: ADME, cell-based
In short: (§1)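 Hep3B cells in EMEM/10% FBS, 37 °C, 5% CO2, seeded 1×10^4 cells/cm2. After 24 h, compound was added from 18 mM stocks to a final 90 μM, with or without 90 mM GalNac co-added, for 3 h. Cells were rinsed, trypsinised and pelleted, then extracted with methanol/DCM. Supernatant was read by UV and mass spectra, and amounts were taken from standard curves.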

[2] = Drug metabolism assessed as esterase (unknown origin)-mediated atorvastatin release in pH 7.4 PBS buffer incubated for 3 to 24 hrs by mass spectrometry; type: ADME; conditions: human
In short: (§2)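 Porcine liver esterase hydrolysis; DMSO stocks 3.5 mM. pH 7.40 route: stock diluted into PBS pH 7.40 containing 0.5 mg/mL esterase, 37 °C, sampled at 0 h, 3 h and 24 h. pH 4.50 route: PBS pH 4.50 at 37 °C for 24 h, pH raised to 7.40 with NaOH, PBS pH 7.40 containing 1.0 mg/mL esterase added, 37 °C one day. Reactions quenched with DCM; DCM layer analysed by mass spectrometry.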

[3] = Drug uptake in human Hep3B cells assessed as ASGPR-mediated cellular uptake at 90 uM incubated for 3 hrs in presence of 90 mM GalNac by UV spectrum and mass spectroscopic method relative to atorvastatin; type: ADME, cell-based; in short: as §1
[4] = biological target: T1, 3-hydroxy-3-methylglutaryl-coenzyme A reductase (Homo sapiens) (UniProt P04035); test: Inhibition of HMG CoA reductase (unknown origin) using hydrolyzed product of compound in presence of NADPH incubated for 24 hrs in pH 4.5 PBS followed by incubation in pH 7.4 for 24 hrs in presence of esterase
T1 sequence (whole entry): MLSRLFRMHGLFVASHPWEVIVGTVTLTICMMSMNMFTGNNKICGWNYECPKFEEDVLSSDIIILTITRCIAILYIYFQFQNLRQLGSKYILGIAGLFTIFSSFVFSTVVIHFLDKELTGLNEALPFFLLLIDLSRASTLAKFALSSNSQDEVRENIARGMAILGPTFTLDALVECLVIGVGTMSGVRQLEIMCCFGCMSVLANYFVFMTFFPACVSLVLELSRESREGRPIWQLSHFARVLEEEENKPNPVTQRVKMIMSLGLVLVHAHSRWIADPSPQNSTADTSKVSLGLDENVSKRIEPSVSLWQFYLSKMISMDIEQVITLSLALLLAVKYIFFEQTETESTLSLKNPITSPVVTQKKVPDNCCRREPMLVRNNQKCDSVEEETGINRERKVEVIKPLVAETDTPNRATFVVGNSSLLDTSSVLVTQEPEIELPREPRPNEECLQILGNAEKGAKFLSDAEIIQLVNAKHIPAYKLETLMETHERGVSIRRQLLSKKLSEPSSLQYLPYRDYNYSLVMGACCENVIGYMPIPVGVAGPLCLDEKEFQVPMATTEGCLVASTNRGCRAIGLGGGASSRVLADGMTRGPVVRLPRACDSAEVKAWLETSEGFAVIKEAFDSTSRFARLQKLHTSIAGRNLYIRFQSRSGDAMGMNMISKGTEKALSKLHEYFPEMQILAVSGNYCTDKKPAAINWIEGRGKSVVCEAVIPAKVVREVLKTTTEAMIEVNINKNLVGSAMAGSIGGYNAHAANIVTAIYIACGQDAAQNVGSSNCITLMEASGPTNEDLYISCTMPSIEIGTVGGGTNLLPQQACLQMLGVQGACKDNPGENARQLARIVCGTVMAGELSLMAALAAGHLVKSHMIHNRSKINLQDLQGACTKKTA

[5] = biological target: T1, 3-hydroxy-3-methylglutaryl-coenzyme A reductase (Homo sapiens); test: Inhibition of HMG CoA reductase in human Hep3G cells assessed as increase in LDL receptor expression at 25 uM incubated for 48 hrs by immunofluorescence method; type: cell-based; conditions: in the assay text read “Hep3B” for “Hep3G”
In short: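 Hep3B cells seeded 2×10^5 cells/cm2 and treated 24 h later at 25 μM final (from 10 mM stocks) for 48 h. Harvested cells were stained with anti-LDL receptor primary (1/100, 30 min RT), then goat anti-mouse IgG (1/2000, 30 min RT, dark), and analysed by flow cytometry. Triplicate; two-tailed t test.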

[6] = Drug metabolism assessed as esterase (unknown origin)-mediated atorvastatin release in pH 4.5 PBS buffer incubated for 3 to 24 hrs by mass spectrometry; type: ADME; conditions: human; in short: as §2
[7] = biological target: T1, 3-hydroxy-3-methylglutaryl-coenzyme A reductase (Homo sapiens); test: Inhibition of HMG CoA reductase (unknown origin) in pH 4.5 PBS in presence of NADPH incubated for 10 mins
In short: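 Commercial HMG-CoA reductase kit, run on conjugates first hydrolysed as in the esterase procedure (pH 7.40 esterase, or pH 4.50 then pH 7.40 esterase). Absorbance at 340 nm was read kinetically for 10 min. Activity was computed from ΔA340/min (sample minus blank) using NADPH ε 6.22 mM⁻¹cm⁻¹ ×2, 0.6 mg/mL enzyme, 12×10^-3 mL enzyme, 0.2 mL total volume and 0.55 cm path.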

SMILES	fold change (FC) [1]	Drug metabolism [2]	Drug uptake [3]	inhibition [4]	inhibition [5]	Drug metabolism [6]	inhibition [7]
CC(=O)N[C@H]1[C@H](OCCn2cc(COC(=O)C[C@H]3C[C@@H](CCn4c(-c5ccc(F)cc5)c(-c5ccccc5)c(C(=O)Nc5ccccc5)c4C(C)C)OC(C)(C)O3)nn2)O[C@H](CO)[C@H](O)[C@@H]1O	5.1	Metabolite_Notdetected	Not Active	inactive	Active	Metabolite_Detected	inactive
CC(C)c1c(C(=O)Nc2ccccc2)c(-c2ccccc2)c(-c2ccc(F)cc2)n1CC[C@@H](O)C[C@@H](O)CC(=O)O					Active		Active
CC(=O)N[C@H]1[C@H](OCCn2cc(COC(=O)C[C@H](O)C[C@H](O)CCn3c(-c4ccc(F)cc4)c(-c4ccccc4)c(C(=O)Nc4ccccc4)c3C(C)C)nn2)O[C@H](CO)[C@H](O)[C@@H]1O	1.4	Metabolite_Detected	Not Active	inactive	Active		inactive
